Results on 10 molecules are retold here after ChEMBL document CHEMBL4619818, “Mining Public Domain Data to Develop Selective DYRK1A Inhibitors” (ACS Med Chem Lett, 2020).

≈ marks a conversion by molar mass, not a printed value.

Series [1] has as its target T1, Dual specificity tyrosine-phosphorylation-regulated kinase 1A (Homo sapiens, UniProt Q13627). Kind of series: Inhibition of recombinant human N-terminal Hex-tagged DYRK1A (127 to 485 residues) expressed in Escherichia coli BL21 (DE3) incubated for 1.5 hrs by TR-FRET assay. (In general: Time-resolved FRET reads energy transfer from a long-lived donor to a nearby acceptor.)

For series [2], the target named is T1, Dual specificity tyrosine-phosphorylation-regulated kinase 1A. Briefly: Inhibition of DYRK1A (unknown origin) at 1 uM by PanQinase assay relative to control.
Series [3] addresses Cyclin-dependent kinase 2 (Homo sapiens) (UniProt P24941). Kind of series: Inhibition of CDK2 (unknown origin) at 1 uM by PanQinase assay relative to control.
Series [4] deals with T1, Dual specificity tyrosine-phosphorylation-regulated kinase 1A. Kind of series: Inhibition of recombinant human DYRK1A (129 to 509 residues) expressed in mammalian expression system at 1 uM by DiscoverX competition binding assay relative to control. The gist of the method:
(§1)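 Competition binding assay with test compound at 1 µM inhibitor concentration. Result expressed as percent inhibition, single determination (n=1). The kinome-wide panel also gave a selectivity score, S-Score(40).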

For series [5], the target named is Dual specificity tyrosine-phosphorylation-regulated kinase 1B (Homo sapiens) (UniProt Q9Y463). Briefly: Inhibition of recombinant human full length DYRK1B (1 to 629 residues) expressed in bacterial expression system at 1 uM by DiscoverX competition binding assay relative to control. The gist of the method:
as §1

The target of series [6] is T2, Dual specificity tyrosine-phosphorylation-regulated kinase 2 (Homo sapiens) (UniProt Q92630).
T2 sequence (whole entry): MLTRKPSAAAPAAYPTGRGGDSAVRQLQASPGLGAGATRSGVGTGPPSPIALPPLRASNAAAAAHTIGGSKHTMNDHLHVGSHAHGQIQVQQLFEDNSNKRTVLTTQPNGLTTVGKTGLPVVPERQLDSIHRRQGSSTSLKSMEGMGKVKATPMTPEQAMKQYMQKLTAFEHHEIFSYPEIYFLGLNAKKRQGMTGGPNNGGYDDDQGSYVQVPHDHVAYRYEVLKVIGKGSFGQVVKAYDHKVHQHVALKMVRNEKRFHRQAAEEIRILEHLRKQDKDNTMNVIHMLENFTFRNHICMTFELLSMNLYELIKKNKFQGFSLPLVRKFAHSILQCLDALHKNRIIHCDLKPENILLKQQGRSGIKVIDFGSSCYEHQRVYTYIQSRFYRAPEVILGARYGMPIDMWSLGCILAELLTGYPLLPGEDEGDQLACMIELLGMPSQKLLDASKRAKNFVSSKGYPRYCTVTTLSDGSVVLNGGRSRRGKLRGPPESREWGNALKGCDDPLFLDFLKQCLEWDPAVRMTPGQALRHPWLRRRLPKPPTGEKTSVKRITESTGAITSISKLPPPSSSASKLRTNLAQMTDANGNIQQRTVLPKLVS
Briefly: Inhibition of recombinant human full length DYRK2 (1 to 528 residues) expressed in mammalian expression system at 1 uM by DiscoverX competition binding assay relative to control. In outline: as §1

The target in series [7] is Dual specificity protein kinase CLK1 (Homo sapiens) (UniProt P49759). Kind of series: Inhibition of recombinant human full length CLK1 (1 to 484 residues) expressed in bacterial expression system at 1 uM by DiscoverX competition binding assay relative to control. In outline: as §1
The target in series [8] is Dual specificity protein kinase CLK2 (Homo sapiens) (UniProt P49760). Kind of series: Inhibition of recombinant human partial length CLK2 (144 to 484 residues) expressed in bacterial expression system at 1 uM by DiscoverX competition binding assay relative to control. In outline: as §1
Series [9] addresses Dual specificity protein kinase CLK3 (Homo sapiens) (UniProt P49761). Kind of series: Inhibition of recombinant human full length CLK3 (1 to 490 residues) expressed in bacterial expression system at 1 uM by DiscoverX competition binding assay relative to control. In outline:
as §1

In series [10] the target is Cyclin-dependent kinase 2 (Homo sapiens) (UniProt P24941). Kind of series: Inhibition of recombinant human full length CDK2 (1 to 298 residues) expressed in bacterial expression system at 1 uM by DiscoverX competition binding assay relative to control. The gist of the method:
as §1

Series [11] addresses Glycogen synthase kinase-3 beta (Homo sapiens) (UniProt P49841). Kind of series: Inhibition of recombinant human full length GSK3beta (1 to 433 residues) expressed in mammalian expression system at 1 uM by DiscoverX competition binding assay relative to control. In outline:
as §1

Series [12] in a line: Metabolic stability in human liver microsomes assessed as intrinsic clearance. Type of series: ADME, Microsome. The note with it: read-out: CLH. The gist of the method: (§2)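 Microsomal incubations with human or rat liver microsomes. Intrinsic clearance given in µL/min/mg; values are the mean of n = 2.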
(In general: Liver microsomes are vesicles of endoplasmic reticulum, rich in cytochrome P450 enzymes.)

Series [13] is described as follows: Metabolic stability in rat liver microsomes assessed as intrinsic clearance. Type of series: ADME, Microsome. The settings on record: read-out: CLH. In outline:
as §2

A short description of series [14]: Thermodynamic solubility of compound at pH 6.8. Type of series: physicochemical. The settings on record: buffer, read-out: Therm_solubility. The gist of the method:
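Thermodynamic (intrinsic) solubility by shake-flask method in PBS buffer at pH 6.8. Reported in mg/mL from a single experiment.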

Series [15] can be described thus: Apparent permeability from apical to basolateral side in dog MDCK-MDR1 cells. Type of series: ADME, cell-based, Canis lupus familiaris. In outline:
(§3)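 MDCK cells transfected with human MDR1 gene. Apparent permeability coefficient (Papp, 10^-6 cm/s) measured across the cell layer in each direction, apical to basolateral and basolateral to apical. Mean values reported; efflux ratio taken as Papp B2A / Papp A2B.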

Series [16] is described as follows: Apparent permeability from basolateral to apical side in dog MDCK-MDR1 cells. Type of series: ADME, cell-based, Canis lupus familiaris. The gist of the method: as §3
Series [17] can be described thus: Efflux ratio of apparent permeability from basolateral to apical side over apical to basolateral side in dog MDCK-MDR1 cells. Type of series: ADME, cell-based, Canis lupus familiaris. The gist of the method:
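MDCK cells transfected with human MDR1 gene (Cyprotex assay); permeability coefficient (Papp) measured in both directions, apical to basolateral and basolateral to apical; efflux ratio taken as mean Papp B2A divided by mean Papp A2B.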

Series [18] deals with T1, Dual specificity tyrosine-phosphorylation-regulated kinase 1A. Kind of series: Binding affinity to DYRK1A (unknown origin) assessed as dissociation constant measured for 60 to 300 sec by SPR analysis. (In general: Surface plasmon resonance follows binding to a sensor surface in real time, without labels.)

Chain of Dual specificity protein kinase CLK1 (Homo sapiens) (P49759 whole entry, looked up, the tested form may be a part): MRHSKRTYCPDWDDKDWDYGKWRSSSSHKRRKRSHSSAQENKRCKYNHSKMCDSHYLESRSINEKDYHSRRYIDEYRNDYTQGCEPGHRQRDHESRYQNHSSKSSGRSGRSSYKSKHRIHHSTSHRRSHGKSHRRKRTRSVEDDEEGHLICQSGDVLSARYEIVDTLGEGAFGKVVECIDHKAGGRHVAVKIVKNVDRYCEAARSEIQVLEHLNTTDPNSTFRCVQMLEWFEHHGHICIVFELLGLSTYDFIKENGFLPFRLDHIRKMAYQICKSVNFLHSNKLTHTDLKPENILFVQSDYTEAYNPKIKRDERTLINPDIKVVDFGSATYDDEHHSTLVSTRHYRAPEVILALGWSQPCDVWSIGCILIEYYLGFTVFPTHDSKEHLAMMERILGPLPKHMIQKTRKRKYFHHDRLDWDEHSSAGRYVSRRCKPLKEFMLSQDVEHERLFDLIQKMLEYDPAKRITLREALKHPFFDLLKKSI
Chain of Dual specificity protein kinase CLK2 (Homo sapiens) (P49760 whole entry, looked up, the tested form may be a part): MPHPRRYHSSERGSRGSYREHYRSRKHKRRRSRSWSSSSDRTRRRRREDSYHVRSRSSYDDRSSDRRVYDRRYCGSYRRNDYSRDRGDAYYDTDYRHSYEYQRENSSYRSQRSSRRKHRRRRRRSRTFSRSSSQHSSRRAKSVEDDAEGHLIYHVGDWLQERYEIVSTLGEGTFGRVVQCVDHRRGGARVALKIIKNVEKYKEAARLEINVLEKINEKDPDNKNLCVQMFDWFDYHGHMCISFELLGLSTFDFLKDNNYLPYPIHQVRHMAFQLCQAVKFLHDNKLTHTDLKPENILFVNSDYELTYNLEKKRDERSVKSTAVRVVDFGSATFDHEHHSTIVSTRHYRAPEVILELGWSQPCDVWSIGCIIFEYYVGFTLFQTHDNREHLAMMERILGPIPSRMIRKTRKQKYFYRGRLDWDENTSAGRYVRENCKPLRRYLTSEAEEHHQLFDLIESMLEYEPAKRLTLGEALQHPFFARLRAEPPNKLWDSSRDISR
Chain of Glycogen synthase kinase-3 beta (Homo sapiens) (P49841 whole entry, looked up, the tested form may be a part): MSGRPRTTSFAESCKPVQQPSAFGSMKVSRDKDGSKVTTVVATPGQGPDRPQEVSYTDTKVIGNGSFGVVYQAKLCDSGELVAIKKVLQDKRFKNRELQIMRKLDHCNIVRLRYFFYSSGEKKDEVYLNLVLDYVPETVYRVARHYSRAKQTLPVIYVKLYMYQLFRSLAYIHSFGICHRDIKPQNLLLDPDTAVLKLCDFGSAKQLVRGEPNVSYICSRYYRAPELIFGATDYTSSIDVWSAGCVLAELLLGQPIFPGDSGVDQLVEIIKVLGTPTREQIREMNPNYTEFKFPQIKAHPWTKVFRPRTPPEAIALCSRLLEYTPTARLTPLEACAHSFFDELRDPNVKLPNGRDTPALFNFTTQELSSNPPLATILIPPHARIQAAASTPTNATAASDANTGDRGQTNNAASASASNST
Chain of Dual specificity tyrosine-phosphorylation-regulated kinase 1B (Homo sapiens) (Q9Y463 whole entry, looked up, the tested form may be a part): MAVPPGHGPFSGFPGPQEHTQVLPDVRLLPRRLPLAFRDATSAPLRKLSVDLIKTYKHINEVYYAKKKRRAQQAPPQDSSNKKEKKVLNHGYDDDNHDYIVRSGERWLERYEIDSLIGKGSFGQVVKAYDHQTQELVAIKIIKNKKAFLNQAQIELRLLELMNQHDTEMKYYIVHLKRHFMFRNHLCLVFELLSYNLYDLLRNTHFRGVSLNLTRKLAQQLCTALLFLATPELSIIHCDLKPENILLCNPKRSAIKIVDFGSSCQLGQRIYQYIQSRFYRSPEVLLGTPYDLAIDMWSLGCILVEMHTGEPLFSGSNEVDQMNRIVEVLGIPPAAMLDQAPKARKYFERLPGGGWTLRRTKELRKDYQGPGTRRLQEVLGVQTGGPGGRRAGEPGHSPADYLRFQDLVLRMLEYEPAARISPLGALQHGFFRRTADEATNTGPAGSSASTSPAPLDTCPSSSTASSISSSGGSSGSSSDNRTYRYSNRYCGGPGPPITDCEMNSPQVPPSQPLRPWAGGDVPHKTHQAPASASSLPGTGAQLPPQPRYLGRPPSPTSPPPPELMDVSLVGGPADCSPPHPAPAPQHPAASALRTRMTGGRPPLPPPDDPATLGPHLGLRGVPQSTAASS
Chain of Dual specificity protein kinase CLK3 (Homo sapiens) (P49761 whole entry, looked up, the tested form may be a part): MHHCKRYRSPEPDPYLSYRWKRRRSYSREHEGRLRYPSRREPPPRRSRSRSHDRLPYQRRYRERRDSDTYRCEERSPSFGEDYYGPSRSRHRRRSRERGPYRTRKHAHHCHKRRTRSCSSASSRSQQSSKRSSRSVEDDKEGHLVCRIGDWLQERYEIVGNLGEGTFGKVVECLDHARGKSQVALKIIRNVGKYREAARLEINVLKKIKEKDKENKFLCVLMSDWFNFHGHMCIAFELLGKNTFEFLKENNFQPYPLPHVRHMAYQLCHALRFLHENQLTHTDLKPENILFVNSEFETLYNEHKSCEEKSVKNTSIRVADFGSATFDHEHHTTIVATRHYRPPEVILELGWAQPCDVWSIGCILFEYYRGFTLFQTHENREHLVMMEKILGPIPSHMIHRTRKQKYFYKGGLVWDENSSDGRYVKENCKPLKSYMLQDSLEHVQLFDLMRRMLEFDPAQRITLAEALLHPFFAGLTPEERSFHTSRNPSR

With `N#Cc1ccc(Nc2nccc(-c3cnn4ncccc34)n2)cc1`, in series [1], the half-inhibitory concentration (IC50) (as a rule, the concentration at which inhibition is half-maximal) came out at 103 nM.
`N#Cc1cccc(Nc2nccc(-c3cnn4ncccc34)n2)c1` [GW778894X]: the half-inhibitory concentration (IC50) in [1] is 5 nM.
Consider `CN(c1ccccc1)c1nccc(-c2cnn3ncccc23)n1`, for which the inhibition (commonly the relative decrease from the control value, in per cent) in [2] came out at 79%; in series [3] it was 33%. Also, the IC50 in series [1] came out at 186 nM.
With `COc1cccc(N(C)c2nccc(-c3cnn4ncccc34)n2)c1`, the IC50 in [1] was 97 nM.
For the molecule `Cc1cccc(N(C)c2nccc(-c3cnn4ncccc34)n2)c1`, the IC50 in [1] amounted to 76 nM. In addition, the inhibition came out at 65% in [4]; 0% in series [5]; 19% in series [6]; 59% in series [7]; 59% in [8]; 6% in series [9]. The inhibition in series [10] turned out to be 12%; in series [11], 4%. Moreover, the microsomal CLint amounted to 75 µL/min/mg in series [12] and 805 µL/min/mg in series [13]. Also, the solubility thermodynamic in [14] is 10 µg/mL (≈ 31.6 µM). Further, the apical-to-basolateral permeability (Papp A→B) (as a rule, the apparent permeability from the apical to the basolateral side of a cell layer) in series [15] was 20.9 ×10⁻⁶ cm/s. In series [16], the Papp B→A (commonly how fast a substance crosses the layer from the basolateral side) came out at 20.1 ×10⁻⁶ cm/s. Moreover, the efflux ratio – broadly, the permeability from basolateral to apical divided by that in the opposite direction, in the common usage – in [17] was found to be 0.96.
Consider `c1ccc(Nc2nccc(-c3cnn4ncccc34)n2)cc1`, for which the inhibition is 97% in series [2] and 98% in series [3]. Also, the IC50 in series [1] came to 38 nM.
Take `COc1cccc(Nc2nccc(-c3cnn4ncccc34)n2)c1` [PYRAZOLOPYRIDAZINE 1]: the IC50 in series [1] turned out to be 12 nM.
Turning to `Cc1cccc(Nc2nccc(-c3cnn4ncccc34)n2)c1`, the IC50 in series [1] came out at 7 nM. In addition, the Kd (commonly the free concentration of one partner at which half of the binding sites on the other are occupied at equilibrium, for simple one-to-one binding) in series [18] came out at 8.9 nM.
As for `Cc1ccccc1Nc1nccc(-c2cnn3ncccc23)n1`, the IC50 in series [1] was 64 nM.
Turning to `COc1ccccc1Nc1nccc(-c2cnn3ncccc23)n1`, the IC50 in series [1] came out at 137 nM.
